Published values of several laboratories.
Lines come from different studies, so protocols differ.
Target: Acetylcholinesterase (ACHE, Homo sapiens, UniProt P22303)
Action: inhibitor

O=[N+]([O-])c1c[nH]c(-c2n[nH]c(=S)n2/N=C/c2cc(Cl)cc(Cl)c2)c1  IC50 (enzyme activity, Ellman): 13.6 µM
CCN(CC)c1ccc(C=NNC(=O)c2ccc(F)cc2)c(OS(=O)(=O)c2ccc(OC)cc2)c1  IC50 (enzyme activity, Ellman): 0.0837 µM
O=C(NCCN1CCCCC1)c1ccccc1F  IC50 (enzyme activity, Ellman): 0.013 µM
C#CCN(C)CCCCCOCc1ccc(CN(C)c2c3c(nc4ccc(C)cc24)CCCC3)cc1  IC50 (enzyme activity, Ellman): 13.4 µM
COc1ccc(S(=O)(=O)Oc2ccc3ccccc3c2C=NNC(=O)c2ccc(F)cc2)cc1  IC50 (enzyme activity, Ellman): 0.114 µM
O=[N+]([O-])c1c[nH]c(-c2n[nH]c(=S)n2/N=C/c2ccc(Oc3ccccc3)cc2)c1  IC50 (enzyme activity, Ellman): 19.3 µM
O=C(NCCN1CCCCC1)c1ccccc1Cl  IC50 (enzyme activity, Ellman): 0.09 µM
O=[N+]([O-])c1c[nH]c(-c2n[nH]c(=S)n2/N=C/c2ccc(Cl)cc2[N+](=O)[O-])c1  IC50 (enzyme activity, Ellman): 15.1 µM
COc1cccc(C=NNC(=O)c2cc(-c3cn(C)c4ccccc34)on2)c1OC  IC50 (enzyme activity): > 100 µM
C#CCN(C)CCCCCCCOc1cccc(CN(C)c2c3c(nc4ccccc24)CCCC3)c1  IC50 (enzyme activity, Ellman): 1.14 µM
COc1ccc(C(=O)NCCN2CCCCC2)cc1  IC50 (enzyme activity, Ellman): 5.6 µM
COC(=O)c1cc(N(C)C(=O)c2ccn3ncc(-c4ccc(C(=O)O)cc4)c3c2)ccc1Cl  IC50 (cell-free assay): > 30 µM
O=C(NCCN1CCCCC1)c1cccc(Cl)c1  IC50 (enzyme activity, Ellman): 0.63 µM
Cn1cc(-c2cc(C(=O)NN=Cc3cccc(Br)c3)no2)c2ccccc21  IC50 (enzyme activity): > 100 µM
C#CCN(C)CCCCCCCCOc1cccc(CN(C)c2c3c(nc4ccccc24)CCCC3)c1  IC50 (enzyme activity, Ellman): 4.33 µM
CN(C)c1ccc(/C=N/n2c(-c3cc([N+](=O)[O-])c[nH]3)n[nH]c2=S)c(O)c1  IC50 (enzyme activity, Ellman): 21.2 µM
C#CCN(C)CCCCOc1cccc(CN(C)c2c3c(nc4ccccc24)CCCC3)c1  IC50 (enzyme activity, Ellman): 6.09 µM
Cn1cc(-c2cc(C(=O)NN=Cc3ccncc3)no2)c2ccccc21  IC50 (enzyme activity): > 100 µM
O=C(NCCN1CCCCC1)c1ccccc1[N+](=O)[O-]  IC50 (enzyme activity, Ellman): 19 µM
CNC(=O)c1ccc(-c2cnn3ccc(C(=O)N(C)c4ccc(Cl)c(C(=O)OC)c4)cc23)cc1  IC50 (cell-free assay): > 30 µM
COc1ccc(S(=O)(=O)Oc2cc(OC)ccc2C=NNC(=O)c2ccc(F)cc2)cc1  IC50 (enzyme activity, Ellman): 0.0919 µM
O=[N+]([O-])c1c[nH]c(-c2n[nH]c(=S)n2/N=C/c2ccc(Br)c(Cl)c2)c1  IC50 (enzyme activity, Ellman): 22.9 µM
CSc1ccc(C=NNC(=O)c2cc(-c3cn(C)c4ccccc34)on2)cc1  IC50 (enzyme activity): > 100 µM
C#CCN(C)CCOc1cccc(CN(C)c2c3c(nc4ccccc24)CCCC3)c1  IC50 (enzyme activity, Ellman): 4.21 µM
COc1ccc(OC)c(C=NNC(=O)c2cc(-c3cn(C)c4ccccc34)on2)c1  IC50 (enzyme activity): > 100 µM
COc1ccc(/C=N/n2c(-c3cc([N+](=O)[O-])c[nH]3)n[nH]c2=S)cc1  IC50 (enzyme activity, Ellman): 25.1 µM
C#CCN(C)CCCCOCc1ccc(CN(C)c2c3c(nc4ccc(C)cc24)CCCC3)cc1  IC50 (enzyme activity, Ellman): 16.2 µM
O=[N+]([O-])c1c[nH]c(-c2n[nH]c(=S)n2/N=C/c2ccc(Cl)c(Cl)c2)c1  IC50 (enzyme activity, Ellman): 14.2 µM
O=C(NCCN1CCCCC1)c1cccc(F)c1  IC50 (enzyme activity, Ellman): 1.6 µM
C#CCN(C)CCCCCCOc1cccc(CN(C)c2c3c(nc4ccccc24)CCCC3)c1  IC50 (enzyme activity, Ellman): 1.16 µM
O=[N+]([O-])c1c[nH]c(-c2n[nH]c(=S)n2/N=C/c2ccc(F)c(O)c2)c1  IC50 (enzyme activity, Ellman): 9.2 µM
